Measured values published in publication PMC12479363 (Nature Immunology, 2025).
Structures can show the parent of a compound that is named as a salt. No end group written: not given here. *: point of attachment. Biotin = O=C1N[C@H]2[C@H](CS[C@H]2CCCCC(=O)*)N1; Ahx = NCCCCCC(=O)O

Tests used:
[1] = tested on: LPS-induced sepsis in mice; experiment: Low-dose LPS; assay type: in vivo, mouse; conditions: for plasma IL-1β levels: mild sepsis, at 24 h, vs saline, n = 10
Outline: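 C57BL/6J and Gsdmd−/− mice (8–10 weeks, 50:50 female:male) were randomized, unblinded, and given LPS (O55:B5) 15 mg per kg i.p. At 16 h they received saline or test peptide 1 mg per kg i.v. Blood AST, BUN, ALT and CK were measured at day 2 (n = 6). Plasma IL-1β was measured by ELISA (n = 10).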

[2] = tested on: LPS-induced sepsis in mice; experiment: Moderate LPS; assay type: in vivo, mouse; conditions: at 6 h, n = 10; for plasma IL-1β levels: vs saline
Outline: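 Sepsis was induced in wild-type mice (8–10 weeks, mixed sex) with LPS (O55:B5) 25 mg per kg i.p. At 5 h after LPS they received saline or test peptide 2 mg per kg i.v. Reference pore inhibitors were given i.p. Plasma IL-1β was measured by ELISA every 3 h up to 48 h.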

[3] = tested on: LPS-induced sepsis in mice; experiment: Severe LPS; assay type: in vivo, mouse; conditions: at 5 h, n = 10; for plasma IL-1β levels: vs saline
human blood leukocytes = experiment: Pyroptosis in human whole blood; assay type: cell-based; conditions: DSF vs PBS, LPS + nigericin-treated blood, 1 h
BMDMs = experiment: Cell membrane repair: CHMP4–GFP puncta and Annexin V; assay type: cell-based, mouse; conditions: 2 mM EDTA + 15 µM SK56, LPS + nigericin
[4] = target: T1, pyroptotic cytomembranes, which contain GSDMD-NT pores (Homo sapiens, UniProt P57764); experiment: Biolayer interferometry, pyroptotic cytomembranes; assay type: binding
T1 sequence (P57764 1-275 limits assumed): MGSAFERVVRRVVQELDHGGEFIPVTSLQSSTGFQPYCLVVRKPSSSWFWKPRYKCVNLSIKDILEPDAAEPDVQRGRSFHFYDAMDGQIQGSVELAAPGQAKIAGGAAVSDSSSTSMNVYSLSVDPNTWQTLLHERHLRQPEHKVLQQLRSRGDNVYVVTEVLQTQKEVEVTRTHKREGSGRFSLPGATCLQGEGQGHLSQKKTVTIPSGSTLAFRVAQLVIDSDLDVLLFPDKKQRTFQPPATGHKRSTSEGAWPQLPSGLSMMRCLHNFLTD

Row | Compound | plasma IL-1β levels [1] | organ damage markers in the plasma [2] | plasma IL-1β levels [2] | organ damage markers in the plasma [3] | plasma IL-1β levels [3] | secretion of IL-1β and IL-18 (human blood leukocytes) | proportion of Annexin V+ BMDMs (BMDMs) | blood biochemical markers (AST, BUN, ALT and CK) ([1]; LPS 15 mg/kg, treatment at 16 h, day 2, vs saline-treated WT mice, n = 6) | Kd [4] [nM]
1 | COC(=O)/C=C/C(=O)OC [DMF, dimethyl fumarate] | reduced plasma IL-1β levels | lowered levels of organ damage markers | reduced plasma IL-1β levels | lowered levels of organ damage markers | reduced plasma IL-1β levels |  |  |  | 
2 | CCN(CC)C(=S)SSC(=S)N(CC)CC [DSF, disulfiram] | reduced plasma IL-1β levels |  | reduced plasma IL-1β levels | failed to suppress BUN but inhibited the other three organ damage markers | reduced plasma IL-1β levels | completely blocked |  |  | 
3 | O=C(O)CN(CCN(CC(=O)O)CC(=O)O)CC(=O)O [EDTA] |  |  |  |  |  |  | restored the proportion of Annexin V^+ BMDMs to the level seen in BMDMs without SK56 treatment |  | 
4 | COc1nccnc1NS(=O)(=O)c1ccc(NC(=O)/C=C/c2ccc([N+](=O)[O-])s2)cc1 [NSA, necrosulfonamide] |  | lowered levels of organ damage markers |  | lowered levels of organ damage markers | had no effect |  |  | inhibited AST, BUN, ALT and CK | 
5 | {Biotin-Ahx-Ahx}-SLEEFAKRVVEELVKEFNLDKRQESYLEMSALIQAQMGISERIIEIVLRHAAQTLK [Biotinylated SK56] |  |  |  |  |  |  |  |  | 10.9
